The source of these data is ChEMBL document CHEMBL1134719, “Design, synthesis and stability of N-acyloxymethyl- and N-aminocarbonyloxymethyl-2-azetidinones as human leukocyte elastase inhibitors” (Bioorg Med Chem Lett, 2001).

Calls of active or inactive are those of the source.

Data set [1] concerns the target T1, Neutrophil elastase (Homo sapiens) (UniProt P08246).
T1 sequence (whole entry): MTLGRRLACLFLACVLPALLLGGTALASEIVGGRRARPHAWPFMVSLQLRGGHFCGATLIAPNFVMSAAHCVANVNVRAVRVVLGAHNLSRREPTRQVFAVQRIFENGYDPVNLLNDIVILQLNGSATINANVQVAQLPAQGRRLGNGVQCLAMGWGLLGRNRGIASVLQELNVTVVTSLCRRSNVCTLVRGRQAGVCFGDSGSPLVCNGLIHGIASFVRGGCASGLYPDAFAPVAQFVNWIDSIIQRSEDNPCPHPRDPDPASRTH
The data set can be described thus: (§1) Second-order rate constant for the inhibition of human leukocyte elastase. The gist of the method:
(§2)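 Pre-incubation (Kitz–Wilson) kinetics at 25 °C. Enzyme and inhibitor were incubated, and aliquots were withdrawn at several time intervals into a cuvette holding substrate in HEPES buffer. After 30 s, the absorbance change was followed for 60 s.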

Data set [2] deals with T1, Neutrophil elastase (Homo sapiens). The data set can be described thus: Second-order rate constant for the inhibition of human leukocyte elastase;NI=no inhibition. The gist of the method:
as §2

Data set [3] has as its target T2, Chymotrypsin-like elastase family member 2A (Sus scrofa) (UniProt P08419).
T2 sequence (whole entry): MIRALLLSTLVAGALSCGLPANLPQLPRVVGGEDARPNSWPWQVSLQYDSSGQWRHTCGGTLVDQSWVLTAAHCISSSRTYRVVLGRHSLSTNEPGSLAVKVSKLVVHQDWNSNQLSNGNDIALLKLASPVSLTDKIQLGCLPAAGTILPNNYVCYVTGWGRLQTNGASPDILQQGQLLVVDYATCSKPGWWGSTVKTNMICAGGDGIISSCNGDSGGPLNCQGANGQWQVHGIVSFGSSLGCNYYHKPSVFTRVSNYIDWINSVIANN
The data set can be described thus: Second-order rate constant for the inhibition of PPE (pancreatic porcine elastase); NI=no inhibition. An outline of the steps:
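Porcine pancreatic elastase was assayed at 25 °C with an inhibitor-to-enzyme ratio [I]/[E] of 200, giving the second-order constant k_obs/[I].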

Data set [4] is described as follows: Half-life in pH 7.4 phosphate buffer at 37 degree C. It counts as ADME.
Data set [5] deals with T3, Neutrophil elastase (Homo sapiens, UniProt P08246).
T3 sequence (P08246 whole entry): T1 sequence (whole entry)
Described as §1. The gist of the method:
as §2

In data set [6] the target is T1, Neutrophil elastase (Homo sapiens). The data set can be described thus: Second-order rate constant for the inhibition of HLE (human leukocyte elastase). An outline of the steps: as §2

`CO[C@H]1C(=O)N2C(C(=O)O)=C(COC(C)=O)CS(=O)(=O)C12` (some centres undefined) yielded a second-order inhibition rate constant in data set [1] of 19000 M⁻¹ s⁻¹.
In data set [1], `CCC1(CC)C(=O)N(COC(=O)NS(=O)(=O)c2ccc(C)cc2)C1S(=O)(=O)c1ccccc1` (centres undefined) gave a second-order inhibition rate constant of 32.3 M⁻¹ s⁻¹.
Regarding `CCC1(CC)C(=O)N(CO)C1S(=O)(=O)c1ccccc1` (centres undefined), the “k obs / 1” value in data set [2] is “inactive”.
As a reminder, the half-life is the time needed for the level to fall by half in the phase considered. The low end stands for fast loss, the high end for slow loss. With `CCC1(CC)C(=O)N(COC(=O)c2ccccc2)C1S(=O)(=O)c1ccccc1` (centres undefined), the “k obs / 1” value in data set [3] is “inactive”. In data set [4], this molecule showed a half-life of 125 days. For the same molecule, the second-order inhibition rate constant in data set [1] worked out at 67.5 M⁻¹ s⁻¹.
One may read the IC50 as the concentration that gives 50% inhibition. The low end stands for greater potency, the high end for weaker potency. The molecule `CO[C@H]1C(=O)N2C(C(=O)O)=C(CF)CS(=O)(=O)C12` (some centres undefined) had a half-life in data set [4] of 0.792 days. 110 µM corresponded to half-maximal inhibition in data set [5] (IC50).
Regarding `CCC1(CC)C(=O)N(COC(=O)Nc2ccc(OC)cc2)C1S(=O)(=O)c1ccccc1` (centres undefined), the “k obs / 1” value in data set [3] is “inactive”. In data set [4], the half-life is above 208 days. This molecule also showed a second-order inhibition rate constant in data set [1] of 100 M⁻¹ s⁻¹.
As for `CCC1(CC)C(=O)N(COC(=O)Nc2ccccc2)C1S(=O)(=O)c1ccccc1` (centres undefined), in data set [3], the “k obs / 1” value is “inactive”. Besides, the second-order inhibition rate constant in data set [1] is 41.9 M⁻¹ s⁻¹.
Consider `CCC1(CC)C(=O)N(COC(=O)c2ccccc2)C1Sc1nc2ccccc2o1` (centres undefined), for which the “k obs / 1” value in data set [3] was “inactive”. In addition, in data set [4], the half-life is 13.2 days. Also, the second-order inhibition rate constant in data set [1] was determined as 52.8 M⁻¹ s⁻¹.
Take `O=C(OCN1C(=O)CC1Sc1ccccc1)c1ccccc1` (centres undefined): the “k obs / 1” value in data set [2] was “inactive”.
For the molecule `O=C1CCN1CO`, the “k obs / 1” value in data set [2] was “inactive”.
As for `O=C(OCN1C(=O)CC1Sc1nc2ccccc2o1)c1ccccc1` (centres undefined), the “k obs / 1” value in data set [3] is “inactive”. In data set [1], the second-order inhibition rate constant is 43.2 M⁻¹ s⁻¹.
As for `O=C(OCN1C(=O)CC1S(=O)(=O)c1ccccc1)c1ccccc1` (centres undefined), in data set [3], the “k obs / 1” value is “inactive”. Also, the half-life in data set [4] is 40.8 days. This molecule showed a second-order inhibition rate constant in data set [1] of 18.7 M⁻¹ s⁻¹.
Turning to `CCC1(CC)C(=O)N(COC(=O)Nc2ccc(C)cc2)C1S(=O)(=O)c1ccccc1` (centres undefined), the “k obs / 1” value in data set [3] was “inactive”. The molecule further displayed a second-order inhibition rate constant in data set [1] of 60.9 M⁻¹ s⁻¹.
In the case of `O=C(OCN1CCC1=O)c1ccccc1`, the “k obs / 1” value in data set [3] is “inactive”. The half-life in data set [4] was 0.0542 days. The molecule also had a k obs / 1 in data set [6] of 35.5 M⁻¹ s⁻¹.
In the case of `CCC1(CC)C(=O)N(COC(=O)c2ccccc2)C1Sc1ccccc1` (centres undefined), in data set [1], the second-order inhibition rate constant was 2.2 M⁻¹ s⁻¹.
